Assay results from ChEMBL document CHEMBL3817802, “Discovery of Benzofuran Derivatives that Collaborate with Insulin-Like Growth Factor 1 (IGF-1) to Promote Neuroprotection” (J Med Chem, 2016).

Tests used:
[1] = (§1) Neuroprotective activity against serum starvation-induced cell death in Sprague-Dawley rat primary neural cells assessed as neuronal survival rate incubated for 3 days in presence of 100 ng/ml human recombinant IGF-1 by beta3-tubulin-detecting cell-ELISA relative to control; format: functional, cell-based; conditions: Primary neuron, 72 h
Procedure, shortened: (§2)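 Primary neural cells were taken from rat hippocampal and cerebral cortical tissue and grown 4 days in serum-containing medium. They were then switched to serum-free medium for 3 days, with 100 ng/mL IGF-1 plus test agent, to induce starvation death. Neurons were counted by cell-ELISA for βIII-tubulin immunoreactivity. EC50 was reported with its 95% confidence interval.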

[2] = Metabolic clearance in human liver microsomes at 1 umol/L by LC/MS/MS analysis; format: ADME; conditions: read-out: CLH
[3] = molecular target: CYP2C9 (Homo sapiens, UniProt P11712); assay: Inhibition of CYP2C9 in human liver microsomes at 10 uM incubated for 30 mins by HPLC analysis; format: ADME
[4] = Neuroprotective activity against serum starvation-induced cell death in Sprague-Dawley rat primary neural cells assessed as neuronal survival rate at 1 umol/L incubated for 3 days in presence of 3 to 100 ng/ml human recombinant IGF-1 by beta3-tubulin-detecting cell-ELISA; format: functional, Primary neuron
Procedure, shortened: (§3)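 Primary neural cells from rat hippocampal and cerebral cortical tissue were grown 4 days in serum-containing medium, then 3 days serum-free to induce death, with or without IGF-1. The line's compound concentration was present during the serum-free phase. Neuron number was estimated by cell-ELISA for βIII-tubulin immunoreactivity. Data are mean ± SEM of four wells.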

[5] = test system: Primary neuron; assay: as §1; format: functional, cell-based; procedure, shortened: as §2
[6] = Neuroprotective activity against serum starvation-induced cell death in Sprague-Dawley rat primary neural cells assessed as neuronal survival rate at 1 umol/L incubated for 3 days by beta3-tubulin-detecting cell-ELISA relative to control; format: functional, Primary neuron; procedure, shortened: as §3
[7] = test system: HepG2; assay: Cytotoxicity against human HepG2 cells assessed as decrease in cellular ATP content at 100 uM after 1 day; format: cell-based; design: scale not given: the % may be the effect or the level left; conditions: hepg2, 24 h
[8] = Ratio of drug level in brain to plasma of Sprague-Dawley rat at 0.1 mg/kg, iv by cassette dosing measured at 1 hr by LC/MS/MS analysis; format: ADME, organism-based
[9] = Neuroprotective activity against serum starvation-induced cell death in Sprague-Dawley rat primary neural cells assessed as neuronal survival rate at 0.33 uM incubated for 3 days in presence of 100 ng/ml human recombinant IGF-1 by beta3-tubulin-detecting cell-ELISA relative to control; format: functional, Primary neuron; procedure, shortened: as §3
[10] = Oral bioavailability in Sprague-Dawley rat at 1 mg/kg by LC/MS/MS analysis; format: ADME, organism-based; conditions: in vivo
[11] = Neuroprotective activity against serum starvation-induced cell death in Sprague-Dawley rat primary neural cells assessed as neuronal survival rate at 10 uM incubated for 3 days in presence of 100 ng/ml human recombinant IGF-1 by beta3-tubulin-detecting cell-ELISA relative to control; format: functional, Primary neuron; procedure, shortened: as §3

CYP2C9, sequence (P11712 whole entry): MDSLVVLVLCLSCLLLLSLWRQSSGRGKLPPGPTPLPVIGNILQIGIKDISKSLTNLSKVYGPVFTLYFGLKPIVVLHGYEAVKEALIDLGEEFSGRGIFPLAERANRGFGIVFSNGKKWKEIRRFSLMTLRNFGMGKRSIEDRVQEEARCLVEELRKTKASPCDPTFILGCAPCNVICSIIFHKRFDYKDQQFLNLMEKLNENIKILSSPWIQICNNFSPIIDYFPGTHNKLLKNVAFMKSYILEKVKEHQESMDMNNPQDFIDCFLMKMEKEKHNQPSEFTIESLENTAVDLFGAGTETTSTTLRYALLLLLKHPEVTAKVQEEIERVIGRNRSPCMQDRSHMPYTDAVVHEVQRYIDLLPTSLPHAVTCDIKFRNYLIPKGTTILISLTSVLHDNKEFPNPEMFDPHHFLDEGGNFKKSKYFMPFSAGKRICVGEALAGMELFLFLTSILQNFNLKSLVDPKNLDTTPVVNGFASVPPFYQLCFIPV

## Cc1ccc(N2CCN(c3c(C)c(C)c4c(c3C)CC(C)(C)O4)CC2)cc1
[1]
  EC50: 130 nM
[2]
  microsomal CLint at 1 µM: 30 µL/min/mg

## Cc1c(C)c(N2CCN(c3ccc(Cl)cc3)CC2)c(C)c2c1OC(C)(C)C2
[1]
  EC50: 660 nM

## COc1ccc(N2CCN(c3c(C)c(C)c4c(c3C)CCO4)CC2)cc1
[1]
  EC50: 230 nM

## COc1ccc(N2CCN(c3c(C)c(C)c4c(c3C)CC(C)(C)O4)CC2)cn1
[1]
  EC50: 620 nM

## COc1ccc(N2CCCN(c3c(C)c(C)c4c(c3C)CC(C)(C)O4)CC2)cc1
[1]
  EC50: 76 nM
[2]
  microsomal CLint at 1 µM: 87 µL/min/mg

## COc1ccc(N2CCN(c3c(C)c(C)c4c(c3C)C(=O)C(C)(C)CO4)CC2)cc1
[1]
  EC50: 510 nM
[3]
  inhibition at 0.5 h, 10 µM: 42.1%

## COc1ccc(N2CCN(c3c(C)c(C)c4c(c3C)C[C@](C)(CO)O4)CC2)cc1
[1]
  EC50: 630 nM

## COc1ccc(CN2CCN(c3c(C)c(C)c4c(c3C)CC(C)(C)O4)CC2)cc1
[1]
  EC50: 680 nM

## COc1ccc(N2CCN(c3c(C)c(C)c4c(c3C)C[C@@H](C)O4)CC2)cc1
[1]
  EC50: 440 nM

## COc1ccc(N2CCN(c3c(C)c(C)c4c(c3C)CC(C)(C)O4)CC2)cc1OC
[1]
  EC50: 270 nM

## COc1ccc(N2CCN(c3c(C)c(C)c4c(c3C)C[C@H](C)O4)CC2)cc1
[1]
  EC50: 460 nM

## COc1ccc(N2CCN(c3c(C)c(C)c4c(c3C)C[C@@](C)(CO)O4)CC2)cc1
[1]
  EC50: 700 nM

## Cc1c(C)c(N2CCN(c3ccc(F)cc3)CC2)c(C)c2c1OC(C)(C)C2
[1]
  EC50: 300 nM

## COc1ccc(N2CCN(c3c(C)c(C)c4c(c3C)CC(C)(C)O4)CC2)cc1
[4]
  fold change (FC): 6
[5]
  Activity: Dose-dependent effect
[1]
  EC50: 150 nM
[6]
  fold change (FC): 3
[2]
  microsomal CLint at 1 µM: 2 µL/min/mg
[7]
  Activity: 93.3%
[8]
  Kp at 1 h: 2.9
[3]
  inhibition at 0.5 h, 10 µM: -0.9%
[9]
  fold change (FC): 3

## Cc1c(C)c(N2CCN(c3ccc(C#N)cc3)CC2)c(C)c2c1OC(C)(C)C2
[1]
  EC50: > 1000 nM

## CC(=O)c1ccc(N2CCN(c3c(C)c(C)c4c(c3C)CC(C)(C)O4)CC2)cc1
[1]
  EC50: 150 nM
[7]
  Activity: 68%

## Cc1c(C)c(N2CCN(c3ccccc3)CC2)c(C)c2c1OC(C)(C)C2
[1]
  EC50: 380 nM

## COc1ccc(N2CCN(c3c(C)c(C)c4c(c3C)CC(C)(C)O4)CC2)c(OC)c1
[1]
  EC50: 390 nM

## COc1ccc(N2CCN(c3c(C)c(C)c4c(c3C)C(=O)C(C)(C)O4)CC2)cc1
[10]
  bioavailability: 42.3%
[1]
  EC50: 120 nM
[8]
  Kp at 1 h: 3.4
[3]
  inhibition at 0.5 h, 10 µM: 83.4%

## COc1ccc(C2CN(c3c(C)c(C)c4c(c3C)CC(C)(C)O4)CCN2C)cc1 (racemic)
[1]
  EC50: 550 nM

## Cc1c(C)c(N2CCNCC2)c(C)c2c1OC(C)(C)C2
[11]
  Survival: 20%

## COc1ccc(C2CN(c3c(C)c(C)c4c(c3C)CC(C)(C)O4)CCO2)cc1 (racemic)
[1]
  EC50: 370 nM
